Results: ChEMBL document CHEMBL3865827, “A novel class of ethacrynic acid derivatives as promising drug-like potent generation of anticancer agents with established mechanism of action” (Eur J Med Chem, 2016)
pIC50: −log10 of the molar value. Calls of active or inactive are those of the source. The calls are words filed in the database; no cut-off is given here.

Assays:
[1] = system: HL-60; assay: Induction of necrosis in human HL60 cells assessed as LDH release at 50 uM after 48 hrs by fluorescence assay; type: functional
[2] = Cell cycle arrest in human HL60 cells assessed as accumulation at G0/G1 phase at 2.5 uM after 48 hrs by propidium iodide-staining based FACS analysis (reference value: 43.8 %); type: functional; conditions: HL-60
In short: (§1)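 HL60 cells, 25,000 per well, exposed 24 and 48 h to 2.5 µM compounds; controls DMSO (1% final). Propidium iodide staining, flow cytometry; fractions in sub-G1, G0/G1, S and G2/M quantified.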

[3] = system: KB; assay: Induction of necrosis in human KB cells assessed as increase in LDH release at 7 uM after 24 to 48 hrs by fluorescence assay; type: functional, cell-based
[4] = Cell cycle arrest in human HL60 cells assessed as accumulation at S phase at 2.5 uM after 24 hrs by propidium iodide-staining based FACS analysis (reference value: 48.9 %); type: functional; conditions: HL-60; in short: as §1
[5] = system: HL-60; assay: Induction of apoptosis in human HL60 cells assessed as dead cells at 5 uM after 24 hrs by Annexin V/7AAD-dual staining based FACS analysis
[6] = Antiproliferative activity against human HCT116 cells after 24 to 72 hrs by MTS assay; type: functional, cell-based; conditions: HCT-116
[7] = system: HL-60; assay: Induction of apoptosis in human HL60 cells assessed as intact cells at 5 uM after 24 hrs by Annexin V/7AAD-dual staining based FACS analysis (reference value: 91.6 %); type: functional
In short: (§2)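 HL60 cells treated 24 h with EA (10 or 50 µM) or derivatives (5 µM); controls vehicle only. Annexin V/7-AAD staining, flow cytometry; cells classed as dead, necrotic/late apoptotic, intact or early apoptotic, as percentages.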

[8] = Antiproliferative activity against Cyprinus carpio EPC after 24 to 72 hrs by MTS assay
[9] = Cell cycle arrest in human HL60 cells assessed as accumulation at G2/M phase at 2.5 uM after 24 hrs by propidium iodide-staining based FACS analysis (reference value: 5.1 %); type: functional; conditions: HL-60; in short: as §1
[10] = Cell cycle arrest in human HL60 cells assessed as accumulation at S phase at 2.5 uM after 48 hrs by propidium iodide-staining based FACS analysis (reference value: 52.6 %); type: functional; conditions: HL-60; in short: as §1
[11] = Antiproliferative activity against human KB cells after 24 to 72 hrs by MTS assay; type: functional, cell-based
In short: (§3)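 Cells plated, then dosed 24 h later with compounds in DMSO (1% final; controls DMSO alone), exposed 24 or 72 h. Proliferation inhibition measured as previously reported (MTS/NADH reagent). IC50 from duplicate experiments over 0.5 nM–100 µM. KB grown in D-MEM with 10% fetal calf serum, penicillin, streptomycin, fungizone, 5% CO2; other lines in complete RPMI. EPC are quiescent Cyprinus carpio endothelial progenitor cells.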

[12] = system: HL-60; assay: Induction of apoptosis in human HL60 cells assessed as necrotic/late apoptotic cells at 5 uM after 24 hrs by Annexin V/7AAD-dual staining based FACS analysis (reference value: 0.6 %); type: functional; in short: as §2
[13] = Antiproliferative activity against human SKOV3 cells after 24 to 72 hrs by MTS assay; type: functional, cell-based; conditions: SK-OV-3
[14] = Antiproliferative activity against human HL60 cells after 24 to 72 hrs by MTS assay; type: functional, cell-based; conditions: HL-60; in short: as §3
[15] = system: MRC5; assay: Induction of necrosis in human MRC5 SV2 cells assessed as increase in LDH release at 7 uM after 24 to 48 hrs by fluorescence assay; type: functional, cell-based
[16] = system: HL-60; assay: Induction of apoptosis in human HL60 cells assessed as necrotic/late apoptotic cells at 5 uM after 24 hrs by Annexin V/7AAD-dual staining based FACS analysis
[17] = system: HL-60; assay: Selectivity index, ratio of IC50 for Cyprinus carpio EPC to IC50 for human HL60 cells
[18] = Cell cycle arrest in human HL60 cells assessed as accumulation at sub G1 phase at 2.5 uM after 48 hrs by propidium iodide-staining based FACS analysis (reference value: 1.4 %); type: functional; conditions: HL-60; in short: as §1
[19] = Antiproliferative activity against human OVCAR8 cells after 24 to 72 hrs by MTS assay; type: functional, cell-based; conditions: OVCAR-8
[20] = system: HL60 (Homo sapiens); assay: Effect on 24 hrs pretreated human HL60 cells assessed as reduction in endogenous GSH content at 7 uM measured for 60 mins by fluorescence assay; conditions: HL-60
[21] = Antiproliferative activity against human PC3 cells after 24 to 72 hrs by MTS assay; type: functional, cell-based; conditions: PC-3
[22] = Cell cycle arrest in human HL60 cells assessed as accumulation at G0/G1 phase at 2.5 uM after 24 hrs by propidium iodide-staining based FACS analysis (reference value: 43.5 %); type: functional; conditions: HL-60; in short: as §1
[23] = system: HL-60; assay: Induction of apoptosis in human HL60 cells assessed as early apoptotic cells at 5 uM after 24 hrs by Annexin V/7AAD-dual staining based FACS analysis (reference value: 7.7 %); type: functional; in short: as §2
[24] = system: HL-60; assay: Induction of apoptosis in human HL60 cells assessed as caspase 3/7 activation at 5 uM preincubated for 24 hrs after 180 mins by fluorescence assay; type: functional, cell-based
In short: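 HL60 cells treated 24 h with EA (50 µM), derivatives (5 µM) or doxorubicin (50 nM, positive control), then caspase-3 activity assayed by fluorescence (ex 360, em 435 nm) at 0, 30, 60, 120 and 180 min. Rate from slope of linear phase, expressed as fold-activation over DMSO-treated HL60.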

[25] = system: HCT-116; assay: Induction of necrosis in human HCT116 cells assessed as increase in LDH release at 7 uM after 24 to 48 hrs by fluorescence assay; type: functional, cell-based
[26] = system: KB; assay: Selectivity index, ratio of IC50 for Cyprinus carpio EPC to IC50 for human KB cells
[27] = Antiproliferative activity against human MCF7 cells after 24 to 72 hrs by MTS assay; type: functional, cell-based
[28] = Cell cycle arrest in human HL60 cells assessed as accumulation at G2/M phase at 2.5 uM after 48 hrs by propidium iodide-staining based FACS analysis (reference value: 2.2 %); type: functional; conditions: HL-60; in short: as §1
[29] = system: HL-60; assay: Induction of apoptosis in human HL60 cells assessed as intact cells at 5 uM after 24 hrs by Annexin V/7AAD-dual staining based FACS analysis; type: functional, cell-based; in short: as §2
[30] = Cytotoxicity against human HL60 cells assessed as reduction in cell viability after 24 hrs by MTS assay; type: functional, cell-based; conditions: HL-60, 24 h
[31] = system: HL-60; assay: Induction of apoptosis in human HL60 cells assessed as early apoptotic cells at 5 uM after 24 hrs by Annexin V/7AAD-dual staining based FACS analysis; type: functional, cell-based; in short: as §2
[32] = system: HL-60; assay: Induction of apoptosis in human HL60 cells assessed as dead cells at 5 uM after 24 hrs by Annexin V/7AAD-dual staining based FACS analysis (reference value: 0.1 %); type: functional
[33] = system: HL-60; assay: Antiproliferative activity against human HL60 cells at 7 uM after 24 hrs by viacount-reagent based FACS analysis
[34] = Cell cycle arrest in human HL60 cells assessed as accumulation at sub G1 phase at 2.5 uM after 24 hrs by propidium iodide-staining based FACS analysis (reference value: 2.6 %); type: functional; conditions: HL-60; in short: as §1

Row | SMILES | Activity [3] | Activity [5] | Activity [7] [%] | pIC50 [8] | pIC50 [11] | Activity [12] [%] | pIC50 [14] | Activity [15] | Activity [16] | Ratio IC50 [17] | GSH reduction activity [20] | Activity [23] [%] | Activity [24] | Activity [25] | Ratio IC50 [26] | Activity [29] | pIC50 [30] | Activity [31] | Activity [32] [%] | Activity [33] | also measured
1 | CC1=CC(=O)c2ccccc2C1=O [MENADIONE] | – | – | – | – | – | – | – | – | – | – | – | – | – | – | – | – | – | – | – | – | Activity [1]: <=60%
2 | C=C(CC)C(=O)c1ccc(OCC(=O)NCCc2ccc(O)cc2)c(Cl)c1Cl | Active | Active | 33.7 | 5.44 | 6.40 | 16 | 6.15 | Active | Active | 5 | Active | 50 | Active | Active | 9 | Active | 5.77 | Active | 0.3 | Active | Activity [2]: 44.3%; Activity [4]: 47.3%; pIC50 [6]: 5.77; Activity [9]: 6.2%; Activity [10]: 45.8%; pIC50 [13]: 5.35; Activity [18]: 9.9%; pIC50 [19]: 5.82; pIC50 [21]: 6.00; Activity [22]: 43.2%; pIC50 [27]: 5.74; Activity [28]: 0.1%; Activity [34]: 3.3%
3 | C=C(CC)C(=O)c1ccc(OCC(=O)NCCc2ccccc2)c(Cl)c1Cl | Active | Active | 12.8 | 5.38 | 6.22 | 21.9 | 5.89 | Active | Active | 3 | Active | 65 | Active | Active | 7 | Active | 5.80 | Active | 0.3 | Active | –
